Experimental data: the EternaBench riboswitch data

Test system: MS2 coat protein
Assay: apparent Kd, MS2 coat protein; higher = weaker binding; RNA-MaP array; FMN 200 µM where present
Summary of the method: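 Designs on Illumina sequencing-chip clusters, transcribed by stalled E. coli RNA polymerase, were exposed to SNAP-549-labelled MS2 coat protein in doubling steps from 0.7 or 1.5 nM up to 3 µM, without and then with constant ligand. The buffer held 100 mM Tris-HCl pH 7.5, 80 mM KCl, 4 mM MgCl2, BSA, DTT, yeast tRNA and Tween-20. Apparent Kd values are medians of filtered per-cluster binding-curve fits to green signal normalised to red-channel RNA signal and control-cluster median Fmax.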

[1] = designed as: OFF switch for flavin mononucleotide, no ligand
[2] = ligand present: flavin mononucleotide, designed as: OFF switch for flavin mononucleotide
[3] = designed as: ON switch for flavin mononucleotide, no ligand
[4] = ligand present: flavin mononucleotide, designed as: ON switch for flavin mononucleotide

| Sequence | apparent Kd [1] [nM] | apparent Kd [2] [nM] | apparent Kd [3] [nM] | apparent Kd [4] [nM] |
| --- | --- | --- | --- | --- |
| UCGUCGCUAGGAGGAUAUACAUGAUCUCACACAUGUACCGCUCACGCCACAUGAGGAUCACCCAUGUAGAAGGCCUAGAGAGGU | 26.5 | 56.4 |  |  |
| UCGUGAGGGACAGGAUAUGGACAUGAGGAUCACCCAUGUACAUGGGAAUAUAUACUGAAUUUAUACUAGAAGGGUUACAUAAAU | 21.6 | 16.1 |  |  |
| UCGUGCCGGGUUGCGAGCGACCCACAUGAGGAUCACCCAUGUAGAAGGACCAGCGUCGGCCCUUGGUAGGAUAUACAUGAACUC | 113 | 152 |  |  |
| UCUACUUUACAUGAUUCAUCAACACAGGAUAUACCCGCAACAUGAGGAUCACCCAUGUAGGCCCGGUAGAAGGGUGCUUGGGAA |  |  | 10.8 | 6.43 |
| UCUCACUCAGGAUAUGAUGCGCAUGACAUGAGGAUCACCCAUGUGUGCAUGCCCUUUGCUUCAGAAGGGAGUGAGA | 19 | 21.6 |  |  |
| UCUCAGUCAGGAUAUCGUUAAUUUAAUUGUUUGUAUUAGUUCGAGAAGGGACAUGAGGAUCACCCAUGUACUCA | 34 | 94.6 |  |  |
| UCUCGUGUUCAGAAGGGCAAUCAACGAACAUGAGGAUCACCCAUGUUCUGCAGGAUAUGAACGGGUGGGAGCCCUGCGAAGGGA |  |  | 167 | 25.5 |
| UCUGGUCGAGGAUAUACGUGACGUGCUUCGGCACGAGGUCUACAUGAGGAUCACCCAUGUAGAAGGCGACCAGA | 17.1 | 48 |  |  |
| UCUGGUCGAGGAUAUGCGUAAUGUGUUACGGCACGAGGUCUACAUGAGGAUCACCCAUGUAGAAGGCGAUCAGA | 13.9 | 12.7 |  |  |
| UCUGUAGGAAUACAGACGAAGUGGCCAGAAGGUGAAUGCCACAUGAGGAUCACCCAUGUUUCGAUCAAGGAUAUGGUUUCUCAC |  |  | 312 | 79.8 |
| UCUUUACUGGUCAGGAUAUACAUUCGCUACUCUUUGUAGAAGGGACAUGAGGAUCACCCAUGUACUUUACAUUC | 17.9 | 18 |  |  |
| UGAAAUCAUGUAGGAUAUGCAUGGCGAAGCUGCGCAGAAGGACAUGAGGAUCACCCAUGUUAUAGCUACCCAGUUCGGUGGCAA | 37.3 | 171 |  |  |
| UGACCCAUGACAUGAGAUGACAUGAGGAUCACCCAUGUGUACAAGGAUAUGUUGGUCAAAGGUCGGCAGAAGGUGUAAUGGGAU | 59.8 | 146 |  |  |
| UGACGGAGCUGAGGAUAUUACAUGAGGAUCACCCAUGUAAGUCUCCAGGAAACUGGAGACAAAUGUAAGAAGGCAGCUCCGUCA | 18.7 | 27.9 |  |  |
| UGAGACCUCACAGGAUAUGCUGGACUUUGUCCAGCAGAAGGGUGAAAACAUGAGGAUCACCCAUGUAUGGUCUCCAAAUUUAAA |  |  | 187 | 13.6 |
| UGAGCAUGAGGAUAUACAUGACGUGCCGUAGCACGAGGUCUACAUGAGGAUCACCCAUGUAGAAGGCAUGUUCU | 23 | 87.4 |  |  |
| UGAGCCUCGUGAGGAUAUACAUGAGGAUCACCCAUGUAAUAGGAUGAACGGAGGAAACUCCGAAUGUAGAAGGCACGAGGCUCA | 77.7 | 664 |  |  |
| UGAGCGACCACAGGAUAUGCUUGAGAAGACCGAGCAGAAGGGUGGAAGAGCGUGCAGUGACAUGAGGAUCACCCAUGUGGUUGG |  |  | 173 | 170 |
| UGAUACUAAGAGAAGGUACAAACUACAUAUUACAUACAUGAGGAUCACCCAUGUUGGUGAAUAAGUAAGGAUAUUUUACUAUAU | 15.4 | 12.4 |  |  |
| UGAUAGGACAGAGGAUAUACGGAUAGGAUCUACUAUCUUCUUCAAAUAACAUGAGGAUCACCCAUGUAGAAGGCUGUCCUAUCU | 15 | 33 |  |  |
| UGAUCGAGAGAUCUUAGAUUCUGGUAGGAUAUACAUUAUGAAAAUUUUACAUGAGGAUCACCCAUGUAGAAGGACUAGAGUCUA | 5.44 | 6.33 |  |  |

| Sequence | apparent Kd [1] [nM] | apparent Kd [2] [nM] | apparent Kd [3] [nM] | apparent Kd [4] [nM] |
| --- | --- | --- | --- | --- |
| UGAUCGAGAGAUCUUAGAUUCUGGUAGGAUAUACAUUAUGUAUUAUAUACAUGAGGAUCACCCAUGUAGAAGGACUAGAGUCUA | 6.7 | 11.8 |  |  |
| UGAUCGAGAGAUCUUAGAUUCUGGUAGGAUAUACAUUAUGUUUGAUAUACAUGAGGAUCACCCAUGUAGAAGGACUAGAGUCUA | 7.34 | 15.9 |  |  |
| UGAUCUAUGUAGAAGGCCCAUAUCUGUAUUUAGGGAGGAUAUACAUGAGGAUCACCCAUGUGUAGAGCUGGUGGACUGGUCAGC | 87.8 | 183 |  |  |
| UGAUCUUGUGUUAGGAUAUGCUGGUUUUUUUUUCAGCAGAAGGGACAUGAGGAUCACCCAUGUUCUCUCUUUUU | 12.8 | 17.3 |  |  |
| UGAUCUUUUGUUAGGAUAUGCUGGGUUUUUUCUCAGCAGAAGGGACAUGAGGAUCACCCAUGUUUUGUCAUAAA | 18.9 | 47.6 |  |  |
| UGAUUGAGAUUGUAGGAUAUUGGAAAAGCCACAUGAGGAUCACCCAUGUCAAAAAAAAAAAAAAACAAGAAGGGCGGUUUUAGUUA |  |  | 72.9 | 61.8 |
| UGCAGCGUGCACAUGAGGAUCACCCAUGUGCCAGUGAACGCACAGGAUAUGCAAUCGUACGGCUAGCAGAAGGGUGGGUCUCAC |  |  | 7.65 | 6.45 |
| UGCGACCUAGGAUAUACAUGAGGAUCACCCAUGUGAUUCGGUGGCGCGAUCCUUGAAAGUAGAAGGAGGAGCAA | 40.1 | 35.3 |  |  |
| UGCGGAAGAGGAUAUACGUAGAAAUAGAUUCAUGUAAAACUACAUGAGGAUCACCCAUGUAGAAGGCUUUCGCU | 24.8 | 232 |  |  |
| UGCGGAAUCACAGGAUAUGCGGGAAGAACGAUACCGUACAUGAGGAUCACCCAUGUGGCGGCAAAGCAGAAGGGUGGUUCUCGC |  |  | 8.42 | 5.79 |
| UGCGGAUAUCGAGGAUAUGCGACGGGUUCUCACAUGAGGAUCACCCAUGUCCGCGGGCCUCAAAAGCAGAAGGCGAGUUCGGUU |  |  | 376 | 10.6 |
| UGGAAGGUAUGAGGAUAUGCAUGCGAAACGCAUGCAGAAGGCAUGUCAAUAGACAUGAGGAUCACCCAUGUAUUAUCCUUCCAA |  |  | 455 | 41.7 |
| UGGAGGUCAGGAUAUGCAUGGCGGGACUUGCGUCGUGGCGUGCAGAAGGGACAUGAGGAUCACCCAUGUGGAGG | 124 | 121 |  |  |
| UGGCCGGAGACAGGAUAUGUGACUGCAUAGUGCACAGAAGGGUCUACAUGAGGAUCACCCAUGUCACCGAACGCCAAACCACAA |  |  | 574 | 26.1 |
| UGGCUACAUGAGGAUCACCCAUGUCAGGAUAUGCCGUUAAAUUAACAUCAACAUACGGGUAGAAGGGACUGCGU | 28.8 | 29.5 |  |  |
| UGGCUACAUGAGGAUCACCCAUGUCAGGAUAUGCCGUUAAAUUAACAUCAACGUACGGGUAGAAGGGACUGCGU | 24.3 | 23 |  |  |
| UGGGAGUCAGGAUAUACGAACAUGUCGCCAGAUGUCAAGGUACAUGAGGAUCACCCAUGUAGAAGGGACUAGAA | 39.4 | 42.1 |  |  |
| UGGGUUGUUGAGGAUAUCCCGACCGUCUGGUCGGGAGAAGGCAAUACAUGAGGAUCACCCAUGUCACACUUUUC | 32.2 | 66.5 |  |  |
| UGGUAAUAGGGAGGAUAUGGGAAGAUACAUGAGGAUCACCCAUGUUUAAGAAUGCCGAGAGGCAACUAGAAGGCCCUAGUACCU |  |  | 468 | 19.6 |
| UGGUACAUCGCAGGAUAUCAUGUAGAUACAUGAGGAUCACCCAUGUCGAUGGAGACAUCGGAGAUUGAGAAGGGCGAUGUACCU |  |  | 907 | 41.1 |
| UGGUACAUCGGAGGAUAUCAUGUAUAUACAUGAGGAUCACCCAUGUCGAUGGAGACAUCGGAGAUUGAGAAGGCCGAUGUACCU |  |  | 799 | 33.3 |
